Our source for the Activity and IC50 values is ChEMBL document CHEMBL5390262, “Further Studies on the Highly Active Des-C-Ring and Aromatic-D-Ring Analogues of 1α,25-Dihydroxyvitamin D3 (Calcitriol): Refinement of the Side Chain” (J Med Chem, 2023).

Data set [1] concerns MDA-MB-231. As to the kind of experiment: Antiproliferative activity against human MDA-MB-231 cells assessed as decrease in cell proliferation at 0.1 uM incubated for 48 hrs in presence of cisplatin by MTT assay. The format is functional, cell-based. In short, it runs like this: (§1)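 MDA-MB-231 cells seeded at 2 x 10^5 cells/well in medium with charcoal-treated FCS, then treated 24 h later with compound at 10^-7 M (ethanol vehicle) for 48 h, alone or together with cisplatin 25 μM. Read by MTT, DMSO solubilization, absorbance at 570 nm. Expressed as percent inhibition of proliferation relative to ethanol control normalized to 100%.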

Data set [2] deals with MDA-MB-231. As to the kind of experiment: Antiproliferative activity against human MDA-MB-231 cells cultured as 3D spheroids assessed as decrease in cell growth by measuring the sphere diameter at 0.1 uM incubated for 6 days in presence of cisplatin by Phase-contrast microscopy. The format is functional, cell-based. The settings on record: time 6.0 day. In short, it runs like this: (§2)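 3D culture: single-cell suspension of MDA-MB-231 (5x10^3 cells/100 μL) grown 4 days on a cell-repellent surface. Then treated 6 days with compound at 10^-7 M, given every other day, with or without cisplatin 25 μM. Ethanol control. Sphere growth quantified as relative units; mean ± SD.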

Data set [3] relates to MCF7. Briefly: Upregulation of Cadherin-1 protein expression in human MCF7 cells at 0.1 uM incubated for 48 hrs by Western blot analysis. The format is functional, cell-based. In short, it runs like this: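 MCF-7 cells in charcoal-stripped FCS medium treated with compound at 10^-7 M (ethanol vehicle) for 48 h. E-cadherin protein detected by Western blot with GAPDH as loading control; bands quantified by densitometry.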

Data set [4] deals with Mus musculus. As to the kind of experiment: Effect on hypercalcemic activity in Swiss CD-1 mouse assessed as increase in serum calcium level at 0.3 microg/kg,ip using sesame oil as vehicle for 21 days on every other day by QuantiChom calcium assay. The data set is classed as functional. The settings on record: dose 0.3 µg/kg, time 21.0 day. Summed up: (§3)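 Groups of 5 male Swiss CD-1 mice given 0.3 μg/kg i.p. every other day for 21 days in sesame oil vehicle; sesame oil alone as control. Body weight recorded at day 21. Serum calcium measured at end of test by colorimetric calcium assay kit. Mean ± SD, n=5.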

Data set [5] can be described thus: Toxicity in Swiss CD-1 mouse assessed as body weight change at 0.3 microg/kg,ip using sesame oil as vehicle for 21 days on every other day. The conditions noted are these: in vivo, 0.0003 mg/kg, 504 h, dose 0.3 µg/kg, time 21 day. In short, it runs like this: as §3
The subject of data set [6] is MDA-MB-231. As to the kind of experiment: Antiproliferative activity against human MDA-MB-231 cells cultured as 3D spheroids assessed as decrease in cell growth by measuring the sphere diameter at 0.1 uM incubated for 6 days by Phase-contrast microscopy. The data set is classed as functional, cell-based. The conditions noted are these: time 6.0 day. Summed up: as §2

For data set [7], the system named is HaCaT. Briefly: Induction of human HaCaT cells differentiation assessed as increase in formation of compact epithelioid islands at 0.1 microM incubated for 48 hrs by phase-contrast microscopy. The format is functional, cell-based. In short, it runs like this: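 HaCaT keratinocytes in charcoal-treated FCS medium treated 24 h after plating with compound at 10^-7 M in ethanol for 48 h. Ethanol-treated controls. Differentiation judged by phase-contrast microscopy, e.g. compact epithelioid island formation.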

Data set [8] concerns MDA-MB-231. Briefly: Antiproliferative activity against human MDA-MB-231 cells assessed as decrease in cell proliferation at 0.1 uM incubated for 48 hrs by MTT assay. The format is functional, cell-based. In short, it runs like this:
as §1

For data set [9], the target named is T1, Vitamin D3 receptor (Homo sapiens, UniProt P11473).
T1 sequence (P11473 whole entry): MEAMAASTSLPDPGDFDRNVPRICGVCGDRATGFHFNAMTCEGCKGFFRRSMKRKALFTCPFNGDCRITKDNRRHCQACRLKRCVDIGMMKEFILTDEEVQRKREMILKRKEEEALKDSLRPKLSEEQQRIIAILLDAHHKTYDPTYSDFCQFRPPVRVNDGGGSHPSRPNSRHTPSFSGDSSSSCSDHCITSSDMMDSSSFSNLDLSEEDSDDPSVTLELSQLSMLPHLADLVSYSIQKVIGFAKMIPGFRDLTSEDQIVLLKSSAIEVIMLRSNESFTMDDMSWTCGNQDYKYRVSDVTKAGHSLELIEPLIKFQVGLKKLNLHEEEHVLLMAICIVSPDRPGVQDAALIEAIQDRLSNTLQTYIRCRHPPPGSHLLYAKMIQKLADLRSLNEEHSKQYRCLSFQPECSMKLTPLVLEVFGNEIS
As to the kind of experiment: Binding affinity to full length human VDR by Competitive binding assay.

pIC50: −log10 of the molar value. The source made the active and inactive calls. The rule behind the calls is not given here.

For `C=C1/C(=C\C=C2/CCC[C@]3(C)[C@@H]([C@H](C)CCCC(C)(C)O)CC[C@@H]23)C[C@@H](O)C[C@@H]1O` [CALCITRIOL], the outcome in data set [1], in data set [2], in data set [3], in data set [4], in data set [7] and in data set [8] was Active. In addition, the Activity entry in data set [5] is given as “Toxic”. Moreover, the outcome in [6] was inactive.
Turning to `C=C1/C(=C\C=C(/C)c2cccc(CCC#CCC(O)(C(F)(F)F)C(F)(F)F)c2)C[C@@H](O)C[C@@H]1O`, the outcome in [1], in data set [2], in data set [3], in data set [7] and in data set [8] was Active. Also, in data set [9], the pIC50 is 7.34. The result in data set [4] and in data set [6] was inactive. For the same compound, the Activity entry in data set [5] is listed as “Non-Toxic”.
For the compound `C=C1/C(=C\C=C(/CC)c2cccc(CCC#CCC(C)(C)O)c2)C[C@@H](O)C[C@@H]1O`, the result in [1], in data set [2], in [3], in data set [7] and in [8] was Active. The same compound had a pIC50 in [9] of 8.13. Also, the outcome in data set [4] and in data set [6] was inactive. For the same compound, the Activity entry in data set [5] is “Non-Toxic”.
As for `C=C1/C(=C\C=C(/CC)c2cccc(CCCCCC(O)(C(F)(F)F)C(F)(F)F)c2)C[C@@H](O)C[C@@H]1O`, the outcome in data set [1], in data set [2], in [3], in data set [7] and in [8] was Active. In addition, the pIC50 in data set [9] was 8.54. The result in data set [4] and in data set [6] was inactive. For the same compound, the Activity result in data set [5] is “Non-Toxic”.
Consider `C=C1/C(=C\C=C(/CC)c2cccc(CCC#CCC(O)(C(F)(F)F)C(F)(F)F)c2)C[C@@H](O)C[C@@H]1O`, for which the result in data set [1], in [2], in data set [3], in data set [7] and in data set [8] was Active. In data set [9], the pIC50 was 8.33. The outcome in data set [4] and in data set [6] was inactive. For the same compound, the Activity result in data set [5] is “Non-Toxic”.
